# From ChEMBL document CHEMBL1127367, “Antiproliferative properties of polyamine analogues: a structure-activity study” (J Med Chem, 1994)
# Tests used:
# [1] = molecular target: Spermidine/spermine N(1)-acetyltransferase (SAT) (Mus musculus) (UniProt Q6P8J2+P48026); assay: […] spermidine/spermine N1-Acetyltransferase (SSAT) activity; assay type: functional; set-up: concentration or dose not given beside the values
# [2] = molecular target: T1, S-adenosylmethionine decarboxylase proenzyme 1 (Mus musculus) (UniProt P0DMN7); assay: Inhibition of S-Adenosyl-methionine decarboxylase (AdoMetDC) activity; assay type: functional; set-up: concentration or dose not given beside the values
# T1 sequence (whole entry): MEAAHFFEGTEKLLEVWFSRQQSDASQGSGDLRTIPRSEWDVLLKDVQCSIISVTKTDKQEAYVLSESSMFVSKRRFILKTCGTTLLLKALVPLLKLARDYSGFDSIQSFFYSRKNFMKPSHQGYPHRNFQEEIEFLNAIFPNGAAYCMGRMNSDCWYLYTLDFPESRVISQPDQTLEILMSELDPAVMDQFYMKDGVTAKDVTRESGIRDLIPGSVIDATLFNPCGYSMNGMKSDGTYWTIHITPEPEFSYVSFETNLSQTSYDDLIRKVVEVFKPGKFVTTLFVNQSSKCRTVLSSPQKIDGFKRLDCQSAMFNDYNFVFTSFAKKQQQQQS
# L1210 [3] = assay: Compound level in L1210 cells after 48 hours of incubation at initial concentration of 500 uM is expressed as nmol/10e6 cells; assay type: functional, Mus musculus; set-up: unit: nmol/10^6 cells
# L1210 [4] = assay: Compound was evaluated for its impact on putrescine (Put) levels after 48 hr at concentration 100 uM; assay type: functional, Mus musculus
# L1210 [5] = assay: Compound was evaluated for its impact on spermine levels after 48 hr at concentration 100 uM; assay type: functional, Mus musculus
# L1210 [6] = assay: Compound was evaluated for its impact on spermidine levels after 48 hr at concentration 500 uM; assay type: functional, Mus musculus
# L1210 [7] = assay: In vitro inhibition of L1210 growth after 96 hours.; assay type: functional, cell-based; conditions: Mus musculus, L1210, 96 h
# Outline: (§1)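 Log-phase L1210 cultures (0.5–1.0 × 10^5 cells/mL) treated with analogue diluted in sterile water and filter-sterilized. After 48 h, cells were reseeded and grown a further 48 h for the 96 h point. Cells counted by Coulter counter. % growth = (treated − inoculum)/(untreated − inoculum) × 100.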
# L1210 [8] = assay: Inhibition of radiolabeled spermidine uptake into L1210 cells in vitro.; assay type: functional, cell-based, Mus musculus
# L1210 [9] = assay: Compound was evaluated for its impact on spermidine levels after 48 hr at concentration 100 uM; assay type: functional, Mus musculus
# L1210 [10] = assay: Compound was evaluated for its impact on putrescine (Put) levels after 48 hr at concentration 500 uM; assay type: functional, Mus musculus
# [11] = molecular target: T2, Ornithine decarboxylase (Mus musculus) (UniProt P00860); assay: Inhibition of ornithine decarboxylase (ODC) activity; assay type: functional; set-up: concentration or dose not given beside the values
# T2 sequence (whole entry): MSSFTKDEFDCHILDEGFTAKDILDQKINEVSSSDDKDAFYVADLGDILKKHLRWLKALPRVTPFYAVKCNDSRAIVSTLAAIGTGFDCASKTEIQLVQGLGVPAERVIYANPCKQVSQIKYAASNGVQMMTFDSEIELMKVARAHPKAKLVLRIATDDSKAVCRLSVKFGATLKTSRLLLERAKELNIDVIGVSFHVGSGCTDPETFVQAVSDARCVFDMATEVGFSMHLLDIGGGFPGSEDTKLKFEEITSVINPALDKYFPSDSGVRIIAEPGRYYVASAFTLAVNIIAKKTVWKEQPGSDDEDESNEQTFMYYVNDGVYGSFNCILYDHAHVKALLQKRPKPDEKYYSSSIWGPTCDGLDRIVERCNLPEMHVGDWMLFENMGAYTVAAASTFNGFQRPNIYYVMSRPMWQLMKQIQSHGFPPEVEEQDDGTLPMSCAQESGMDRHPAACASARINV
# L1210 [12] = assay: Compound level in L1210 cells after 48 hours of incubation at initial concentration of 100 uM is expressed as nmol/10e6 cells; assay type: functional, Mus musculus; set-up: unit: nmol/10^6 cells
# L1210 [13] = assay: In vitro inhibition of L1210 growth after 48 hours.; assay type: functional, cell-based; conditions: Mus musculus, L1210, 48 h; outline: as §1
# L1210 [14] = assay: Compound was evaluated for its impact on spermine levels after 48 hr at concentration 500 uM; assay type: functional, Mus musculus
# L1210 [15] = assay: Compound level in L1210 cells after 48 hours of incubation at initial concentration of 1 uM is expressed as nmol/10e6 cells; assay type: functional, Mus musculus
# Outline: (§2)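 Murine L1210 leukemia cells were kept in logarithmic growth as a suspension in RPMI-1640 with 10% NuSerum, 2% HEPES-MOPS buffer and 1 mM aminoguanidine, at 37 °C under 5% CO2. Log-phase cells were exposed to the analogue for 48 h. Intracellular analogue content is reported per 10^6 cells.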
# [16] = molecular target: T2, Ornithine decarboxylase (Mus musculus); assay: Effect of compound on ornithine decarboxylase (ODC) activity expressed as percent of untreated control for ODC (1 uM at 4 h(or 48h))
# Outline: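 L1210 cells exposed to 1 μM analogue for 4 h, or for 48 h in some cases. ODC activity measured as 14CO2 released from [14C]carboxyl-labeled L-ornithine and expressed as % of untreated control.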
# L1210 [17] = assay: Compound was evaluated for its impact on spermine levels after 48 hr at concentration 5 uM; assay type: functional, Mus musculus
# Outline: (§3)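 Murine L1210 leukemia cells in log-phase suspension (RPMI-1640, 10% NuSerum, 2% HEPES-MOPS, 1 mM aminoguanidine, 37 °C, 5% CO2) exposed to analogue for 48 h. Cells washed twice in cold RPMI-1640, extracted with 0.6 N perchloric acid, and polyamines quantified by HPLC. Spermine is reported as % of untreated control.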
# L1210 [18] = assay: Compound was evaluated for its impact on putrescine (Put) levels after 48 hr at concentration 1 uM; assay type: functional, Mus musculus
# Outline: (§4)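 L1210 suspension cultures were grown in RPMI-1640 with 10% NuSerum, 2% HEPES-MOPS and 1 mM aminoguanidine (37 °C, 5% CO2). Log-phase cells were treated for 48 h, then washed twice in cold RPMI-1640 and pelleted. Pellets were extracted with 0.6 N perchloric acid, and supernatants were held at −20 °C until HPLC. Polyamine levels are given as % of untreated controls.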
# L1210 [19] = assay: Compound was evaluated for its impact on spermidine levels after 48 hr at concentration 5 uM; assay type: functional, Mus musculus; outline: as §4
# L1210 [20] = assay: Compound was evaluated for its impact on putrescine (Put) levels after 48 hr at concentration 5 uM; assay type: functional, Mus musculus; outline: as §4
# L1210 [21] = assay: Compound was evaluated for its impact on spermine levels after 48 hr at concentration 1 uM; assay type: functional, Mus musculus; outline: as §3
# L1210 [22] = assay: Compound level in L1210 cells after 48 hours of incubation at initial concentration of 5 uM is expressed as nmol/10e6 cells; assay type: functional, Mus musculus; outline: as §2
# L1210 [23] = assay: Compound was evaluated for its impact on spermidine levels after 48 hr at concentration 1 uM; assay type: functional, Mus musculus; outline: as §4
# Spermidine/spermine N(1)-acetyltransferase (SAT) (Mus musculus), sequence (P48026 whole entry, looked up): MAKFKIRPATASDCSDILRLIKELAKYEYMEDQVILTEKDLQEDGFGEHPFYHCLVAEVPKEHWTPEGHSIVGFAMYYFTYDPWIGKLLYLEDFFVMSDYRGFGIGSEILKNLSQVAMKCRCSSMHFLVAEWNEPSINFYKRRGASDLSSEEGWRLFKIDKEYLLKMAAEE
# Spermidine/spermine N(1)-acetyltransferase (SAT) (Mus musculus), sequence (Q6P8J2 whole entry, looked up): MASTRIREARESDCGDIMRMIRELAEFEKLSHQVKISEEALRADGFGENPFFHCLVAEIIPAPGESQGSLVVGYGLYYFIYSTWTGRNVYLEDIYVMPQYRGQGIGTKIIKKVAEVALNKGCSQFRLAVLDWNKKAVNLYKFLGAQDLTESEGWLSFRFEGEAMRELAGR
compound,measurement,setting,value
CNCCCNCCCNCCCNC,Activity,[1],200%
same,Activity,[2],49%
same,Activity,L1210 [3],1.84
same,Polyamine,L1210 [4],0%
same,Polyamine,L1210 [5],36%
same,Polyamine,L1210 [6],3%
same,IC50,L1210 [7],2500 nM
same,Ki,L1210 [8],5600 nM
same,Polyamine,L1210 [9],5%
same,Polyamine,L1210 [10],0%
same,Activity,[11],6%
same,Activity,L1210 [12],2.14
same,IC50,L1210 [13],> 100000 nM
same,Polyamine,L1210 [14],27%
CCNCCCCNCCCNCCCCNCC,Activity,L1210 [15],0.76
same,Activity,[1],120%
same,Activity,[2],28%
same,Activity,[16],5%
same,Polyamine,L1210 [17],27%
same,Polyamine,L1210 [18],81%
same,Polyamine,L1210 [19],0%
same,IC50,L1210 [7],180 nM
same,Ki,L1210 [8],4000 nM
same,Polyamine,L1210 [20],0%
same,IC50,L1210 [13],1000 nM
same,Polyamine,L1210 [21],52%
same,Activity,L1210 [22],1.5
same,Polyamine,L1210 [23],41%
